Test results as given in ChEMBL document CHEMBL3784993, “Synthesis and anticancer activity of some 5-fluoro-2'-deoxyuridine phosphoramidates” (Bioorg Med Chem, 2016).

Tests used:
[1] = system: HeLa; assay: Cytotoxicity against human HeLa cells after 72 hrs by SRB assay; assay type: functional, cell-based
Method in brief: (§1)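 SRB protein-stain assay. Cells were seeded at about 10,000 per well and grown 24 h to a partial monolayer. They were then exposed for 72 h at 37 °C (5% CO2, 90% RH) to six concentrations: 0.1, 0.2, 1, 2, 10 and 20 µM. Final DMSO was ≤0.1%. Cells were TCA-fixed and stained with 0.4% SRB, and OD was read at 490 nm. Survival was expressed versus untreated cells. Cytarabine served as internal standard, with three experiments.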

[2] = system: KB; assay: Cytotoxicity against human KB cells after 72 hrs by SRB assay; assay type: functional, cell-based; method in brief: as §1
[3] = system: HeLa; assay: Cytotoxicity against human HeLa cells after 72 hrs in presence of human recombinant cytochrome P450 isoform mixture by SRB assay; assay type: functional, cell-based
[4] = system: MCF7; assay: Cytotoxicity against human MCF7cells after 72 hrs by SRB assay; assay type: functional, cell-based; settings: MCF7, 72 h
[5] = system: HepG2; assay: Cytotoxicity against human HepG2 cells after 72 hrs by SRB assay; assay type: functional, cell-based; settings: HepG2, 72 h
[6] = Cytotoxicity against HDF cells after 72 hrs by SRB assay; assay type: cell-based; settings: Homo sapiens
[7] = system: 143B; assay: Cytotoxicity against human thymidine kinase deficient 143B cells after 72 hrs by SRB assay; assay type: functional, cell-based; method in brief: as §1
[8] = system: 143B; assay: Cytotoxicity against human 143B cells after 72 hrs by SRB assay; assay type: functional, cell-based; method in brief: as §1
[9] = system: HeLa; assay: Selectivity index, ratio of IC50 for HDF cells to IC50 for human HeLa cells; assay type: functional
Method in brief: (§2)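 SI is calculated as the IC50 in normal human dermal fibroblasts (HDF) divided by the IC50 in the respective cancer line. Both values come from 72 h SRB assays. SD is from three independent experiments.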

[10] = system: 143B; assay: Selectivity index, ratio of IC50 for HDF cells to IC50 for human 143B cells; assay type: functional; method in brief: as §2
[11] = system: MCF7; assay: Selectivity index, ratio of IC50 for HDF cells to IC50 for human MCF7 cells; assay type: functional; method in brief: as §2
[12] = Selectivity index, ratio of IC50 for HDF cells to IC50 for human KB cells; assay type: functional; method in brief: as §2
[13] = system: HepG2; assay: Selectivity index, ratio of IC50 for HDF cells to IC50 for human HepG2 cells; assay type: functional; method in brief: as §2

SMILES | IC50 [1] | IC50 [2] | IC50 [3] | IC50 [4] | IC50 [5] | IC50 [6] | IC50 [7] | IC50 [8] | Ratio IC50 [9] | Ratio IC50 [10] | Ratio IC50 [11] | Ratio IC50 [12] | Ratio IC50 [13]
[N-]=[N+]=NCCCCNP(=O)(OC[C@H]1O[C@@H](n2cc(F)c(=O)[nH]c2=O)C[C@@H]1O)Oc1ccc(Cl)cc1 (stereo partly specified) | 72.1 µM | 71.3 µM | 20.6 µM | 67.6 µM | > 100 µM | > 100 µM |  |  |  |  |  |  | 
CC(C)(C)OC(=O)O[C@H]1C[C@H](n2cc(F)c(=O)[nH]c2=O)O[C@@H]1COP(=O)(NCC(F)(F)F)Oc1ccc(Cl)cc1 (stereo partly specified) | 14.6 µM | 14.6 µM |  | 4.05 µM | 18.8 µM | 37.1 µM | 2.01 µM | 0.28 µM |  |  |  |  | 
CNP(=O)(OC[C@H]1O[C@@H](n2cc(F)c(=O)[nH]c2=O)C[C@@H]1O)Oc1ccc(Cl)cc1 (stereo partly specified) | 5.78 µM | 4.45 µM |  | 4.44 µM | 9.34 µM | 11.8 µM | 12.7 µM | 2.12 µM | 2.05 | 5.58 | 2.66 | 2.66 | 1.27
C=CCNP(=O)(OC[C@H]1O[C@@H](n2cc(F)c(=O)[nH]c2=O)C[C@@H]1O)Oc1ccc(Cl)cc1 (stereo partly specified) | 89.3 µM | 38.7 µM |  | 94.5 µM | 96.7 µM | 92.1 µM |  |  |  |  |  |  | 
COC(=O)[C@H](C)NP(=O)(OC[C@H]1O[C@@H](n2cc(F)c(=O)[nH]c2=O)C[C@@H]1OC(=O)OC(C)(C)C)Oc1ccc(Cl)cc1 (stereo partly specified) | 1.65 µM | 1.54 µM |  | 2.56 µM | 3.47 µM | 6.21 µM | 3.07 µM | 1.51 µM | 3.76 | 4.11 | 2.39 | 4.03 | 1.66
C=CCNP(=O)(OC[C@H]1O[C@@H](n2cc(F)c(=O)[nH]c2=O)C[C@@H]1OC(=O)OC(C)(C)C)Oc1ccc(Cl)cc1 (stereo partly specified) | 19.1 µM | 16.5 µM |  | 12.8 µM | 17 µM | 27.2 µM |  |  |  |  |  |  | 
CCNP(=O)(OC[C@H]1O[C@@H](n2cc(F)c(=O)[nH]c2=O)C[C@@H]1O)Oc1ccc(Cl)cc1 (stereo partly specified) | 8.19 µM | 8.21 µM |  | 19.4 µM | 5.39 µM | 16.3 µM | 16 µM | 2.41 µM |  |  |  |  | 
COC(=O)[C@H](C)NP(=O)(OC[C@H]1O[C@@H](n2cc(F)c(=O)[nH]c2=O)C[C@@H]1O)Oc1ccccc1 (stereo partly specified) | 23.5 µM | 18 µM |  | 29.1 µM | 25.9 µM | 43.1 µM |  |  |  |  |  |  | 
O=c1[nH]c(=O)n([C@H]2C[C@H](O)[C@@H](CO)O2)cc1F [FLOXURIDINE] |  |  |  |  | 8.91 µM | 13.1 µM | 14.1 µM | 6.02 µM | 2.01 | 2.17 | 1.07 | 1.5 | 1.47
CCCCNP(=O)(OC[C@H]1O[C@@H](n2cc(F)c(=O)[nH]c2=O)C[C@@H]1O)Oc1ccc(Cl)cc1 (stereo partly specified) | > 100 µM | > 100 µM | > 100 µM | > 100 µM | > 100 µM | > 100 µM |  |  |  |  |  |  | 
Oc1ccc(Cl)cc1 [PARACHLOROPHENOL] | 1680 µM | 1450 µM |  | 1880 µM | 1700 µM | 1850 µM |  |  |  |  |  |  | 
COC(=O)[C@H](C)NP(=O)(OC[C@H]1O[C@@H](n2cc(F)c(=O)[nH]c2=O)C[C@@H]1OC(=O)OC(C)(C)C)Oc1ccccc1 (stereo partly specified) | 8.34 µM | 8.34 µM |  | 6.29 µM | 9.28 µM | 17.5 µM |  |  |  |  |  |  | 
CC(C)(C)OC(=O)O[C@H]1C[C@H](n2cc(F)c(=O)[nH]c2=O)O[C@@H]1COP(=O)(NCCCCN=[N+]=[N-])Oc1ccc(Cl)cc1 (stereo partly specified) | 36 µM | 35.6 µM | 17.7 µM | 35.4 µM | 58.9 µM | 48.3 µM |  |  |  |  |  |  | 
O=c1[nH]c(=O)n([C@H]2C[C@H](O)[C@@H](COP(=O)(NCC(F)(F)F)Oc3ccc(Cl)cc3)O2)cc1F (stereo partly specified) | 3.09 µM | 1.93 µM |  | 1.82 µM | 3.48 µM | 4.19 µM | 2.51 µM | 1.8 µM | 1.36 | 2.33 | 2.3 | 2.17 | 1.2
C#CCNP(=O)(OC[C@H]1O[C@@H](n2cc(F)c(=O)[nH]c2=O)C[C@@H]1OC(=O)OC(C)(C)C)Oc1ccc(Cl)cc1 (stereo partly specified) | 4.36 µM | 4.37 µM |  | 4.71 µM | 3.66 µM | 7.21 µM | 3.62 µM | 3.02 µM | 1.65 | 2.39 | 1.53 | 1.65 | 1.97
CNP(=O)(OC[C@H]1O[C@@H](n2cc(F)c(=O)[nH]c2=O)C[C@@H]1OC(=O)OC(C)(C)C)Oc1ccc(Cl)cc1 (stereo partly specified) | 7.27 µM | 7.28 µM |  | 8.18 µM | 6.55 µM | 12.4 µM | 13.1 µM | 6.72 µM |  |  |  |  | 
O=c1[nH]cc(F)c(=O)[nH]1 [FLUOROURACIL] |  |  |  |  | 6.6 µM | 7.02 µM | 16.3 µM | 13 µM | 1.13 | 0.54 | 1.08 | 1.45 | 1.06
COC(=O)[C@H](C)NP(=O)(OC[C@H]1O[C@@H](n2cc(F)c(=O)[nH]c2=O)C[C@@H]1O)Oc1ccc(Cl)cc1 (stereo partly specified) | 4.11 µM | 4.22 µM |  | 4.54 µM | 6.65 µM | 18.4 µM | 8.67 µM | 4.03 µM | 4.49 | 4.58 | 4.06 | 4.37 | 2.77
C#CCNP(=O)(OC[C@H]1O[C@@H](n2cc(F)c(=O)[nH]c2=O)C[C@@H]1O)Oc1ccc(Cl)cc1 (stereo partly specified) | 10.6 µM | 25.3 µM |  | 12 µM | 24.5 µM | 31 µM | 3.9 µM | 3.61 µM |  |  |  |  | 
[N-]=[N+]=NCCCNP(=O)(OC[C@H]1O[C@@H](n2cc(F)c(=O)[nH]c2=O)C[C@@H]1O)Oc1ccc(Cl)cc1 (stereo partly specified) | 22.2 µM | 22.6 µM | 13.5 µM | 27 µM | 22.6 µM | 41 µM |  |  |  |  |  |  | 
CC(C)(C)OC(=O)O[C@H]1C[C@H](n2cc(F)c(=O)[nH]c2=O)O[C@@H]1CO | 63.5 µM | 75.9 µM |  | 64.2 µM | 80.4 µM | > 100 µM | 47 µM | 18 µM |  |  |  |  | 
Nc1ccn([C@@H]2O[C@H](CO)[C@@H](O)[C@@H]2O)c(=O)n1 [CYTARABINE] |  |  |  |  | 2.86 µM | 4.99 µM | 16.9 µM | 2.06 µM | 1.41 | 2.42 | 1.31 | 1.23 | 1.75
